Experimental data: ChEMBL document CHEMBL3596093, “Synthesis and antimicrobial evaluation of 5-aryl-1,2,4-triazole-3-thione derivatives containing a rhodanine moiety” (2015)
In brackets after ≈: the same amount, converted by molar mass.

What was measured:
[1] = system: Staphylococcus aureus; experiment: Antibacterial activity against quinolone-resistant Staphylococcus aureus CCARM 3505 after 24 hrs by two-fold serial dilution method; type: functional; settings: CCARM 3505, 24 h
Outline: (§1)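 Broth microdilution MIC. Bacteria grown to mid-log phase in Mueller-Hinton broth, diluted 1000-fold, about 10^5 CFU/mL. Compounds from DMSO stocks, two-fold serial dilution from a final 64 µg/mL. Incubation at 37 °C for 24 h. Growth read as absorbance at 630 nm on a microplate reader. Run in triplicate.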

[2] = system: Escherichia coli; experiment: Antibacterial activity against Escherichia coli KCTC 1924 after 24 hrs by two-fold serial dilution method; type: functional; settings: KCTC 1924, 24 h
Outline: (§2)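 Strains grown to mid-log phase in Mueller-Hinton broth, then diluted 1000-fold in the same broth to about 10^5 CFU/mL. Compounds were made up as DMSO stocks and two-fold serially diluted from a final top concentration of 64 µg/mL. Incubation was 37 °C for 24 h. Growth was read as absorbance at 630 nm on a microplate reader. MIC assays were run in triplicate.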

[3] = system: Staphylococcus aureus; experiment: Bactericidal activity against methicillin-resistant Staphylococcus aureus CCARM 3506 after 24 hrs by agar plate method; type: functional; settings: CCARM 3506, 24 h
Outline: (§3)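 5 µL from each well without visible growth plated on fresh Mueller-Hinton agar, then 37 °C for a further 24 h. MBC is the lowest concentration giving no visible colonies. Run in triplicate.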

[4] = system: Escherichia coli; experiment: Antibacterial activity against Escherichia coli CCARM 1356 after 24 hrs by two-fold serial dilution method; type: functional; settings: CCARM 1356, 24 h; outline: as §2
[5] = system: Salmonella typhimurium; experiment: Antibacterial activity against Salmonella typhimurium 2421 after 24 hrs by two-fold serial dilution method; type: functional, Salmonella enterica subsp. enterica serovar Typhimurium; settings: Salmonella enterica, 2421, 24 h; outline: as §2
[6] = system: Staphylococcus aureus; experiment: Bactericidal activity against methicillin-resistant Staphylococcus aureus CCARM 3167 after 24 hrs by agar plate method; type: functional; settings: CCARM 3167, 24 h; outline: as §3
[7] = system: Staphylococcus aureus; experiment: Antibacterial activity against methicillin-resistant Staphylococcus aureus CCARM 3506 after 24 hrs by two-fold serial dilution method; type: functional; settings: CCARM 3506, 24 h; outline: as §1
[8] = system: Staphylococcus aureus; experiment: Bactericidal activity against Staphylococcus aureus KCTC 503 after 24 hrs by agar plate method; type: functional; settings: KCTC 503, 24 h; outline: as §3
[9] = system: Staphylococcus aureus; experiment: Antibacterial activity against quinolone-resistant Staphylococcus aureus CCARM 3519 after 24 hrs by two-fold serial dilution method; type: functional; settings: CCARM 3519, 24 h; outline: as §1
[10] = system: Staphylococcus aureus; experiment: Antibacterial activity against methicillin-resistant Staphylococcus aureus CCARM 3167 after 24 hrs by two-fold serial dilution method; type: functional; settings: CCARM 3167, 24 h; outline: as §1
[11] = system: Streptococcus mutans; experiment: Antibacterial activity against Streptococcus mutans 3065 after 24 hrs by two-fold serial dilution method; type: functional; settings: Streptococcus mutans, 3065, 24 h; outline: as §2
[12] = system: Streptococcus mutans; experiment: Bactericidal activity against Streptococcus mutans 3065 after 24 hrs by agar plate method; type: functional; settings: Streptococcus mutans, 3065, 24 h
Outline: (§4)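 Samples of 5 µL from MIC wells with no visible growth were plated onto fresh Mueller-Hinton agar and incubated a further 24 h at 37 °C. MBC is the lowest concentration giving no visible colony growth on the agar. Assays were run in triplicate.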

[13] = system: Escherichia coli; experiment: Ratio of MBC to MIC for Escherichia coli KCTC 1924; type: functional
Outline: (§5)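 The ratio divides MBC by MIC for the same strain. MIC comes from two-fold broth microdilution in Mueller-Hinton broth (about 10^5 CFU/mL, 37 °C, 24 h, absorbance at 630 nm). MBC comes from subculturing 5 µL from clear wells onto Mueller-Hinton agar for another 24 h at 37 °C, taken as the lowest concentration with no colonies.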

[14] = system: Staphylococcus aureus; experiment: Bactericidal activity against quinolone-resistant Staphylococcus aureus CCARM 3519 after 24 hrs by agar plate method; type: functional; settings: CCARM 3519, 24 h; outline: as §3
[15] = system: Staphylococcus aureus; experiment: Bactericidal activity against quinolone-resistant Staphylococcus aureus CCARM 3505 after 24 hrs by agar plate method; type: functional; settings: CCARM 3505, 24 h; outline: as §3
[16] = system: Candida albicans; experiment: Antifungal activity against Candida albicans 7535 after 24 hrs by two-fold serial dilution method; type: functional; settings: Candida albicans, 7535, 24 h
[17] = system: Escherichia coli; experiment: Bactericidal activity against Escherichia coli KCTC 1924 after 24 hrs by agar plate method; type: functional; settings: KCTC 1924, 24 h; outline: as §4
[18] = system: Staphylococcus aureus; experiment: Antibacterial activity against Staphylococcus aureus KCTC 503 after 24 hrs by two-fold serial dilution method; type: functional; settings: KCTC 503, 24 h; outline: as §2
[19] = system: Staphylococcus aureus; experiment: Ratio of MBC to MIC for Staphylococcus aureus KCTC 503; type: functional; outline: as §5
[20] = system: Pseudomonas aeruginosa; experiment: Antibacterial activity against Pseudomonas aeruginosa 2004 after 24 hrs by two-fold serial dilution method; type: functional; settings: Pseudomonas aeruginosa, 2004, 24 h; outline: as §2
[21] = system: Staphylococcus aureus; experiment: Antibacterial activity against Staphylococcus aureus KCTC 209 after 24 hrs by two-fold serial dilution method; type: functional; settings: KCTC 209, 24 h; outline: as §2
[22] = system: Staphylococcus aureus; experiment: Antibacterial activity against Staphylococcus aureus RN4220 after 24 hrs by two-fold serial dilution method; type: functional; settings: RN4220, 24 h; outline: as §1
[23] = system: Pseudomonas aeruginosa; experiment: Antibacterial activity against Pseudomonas aeruginosa 2742 after 24 hrs by two-fold serial dilution method; type: functional; settings: Pseudomonas aeruginosa, 2742, 24 h; outline: as §2
[24] = system: Staphylococcus aureus; experiment: Bactericidal activity against Staphylococcus aureus RN4220 after 24 hrs by agar plate method; type: functional; settings: RN4220, 24 h; outline: as §4
[25] = system: Staphylococcus aureus; experiment: Bactericidal activity against Staphylococcus aureus KCTC 209 after 24 hrs by agar plate method; type: functional; settings: KCTC 209, 24 h; outline: as §4

Row | Structure (SMILES) | MIC [1] | MIC [2] | MBC [3] | MIC [4] | MIC [5] | MBC [6] | MIC [7] | MBC [8] | MIC [9] | MIC [10] | MIC [11] | MBC [14] | MIC [16] | MBC [17] | MIC [18] | MIC [20] | MIC [21] | MIC [22] | MIC [23] | MBC [24] | other results
1 | O=C(O)[C@H](Cc1ccccc1)N1C(=O)/C(=C/c2ccc(/C=N/n3c(-c4cccc(Br)c4)n[nH]c3=S)cc2)SC1=S | 16 µg/mL (≈ 24.6 µM) | 64 µg/mL (≈ 98.4 µM) | 64 µg/mL (≈ 98.4 µM) | > 128 µg/mL | > 128 µg/mL | 128 µg/mL (≈ 197 µM) | 16 µg/mL (≈ 24.6 µM) | 128 µg/mL (≈ 197 µM) | 32 µg/mL (≈ 49.2 µM) | 32 µg/mL (≈ 49.2 µM) | 64 µg/mL (≈ 98.4 µM) | 256 µg/mL (≈ 393 µM) | > 64 µg/mL | 64 µg/mL (≈ 98.4 µM) | 64 µg/mL (≈ 98.4 µM) | > 128 µg/mL | > 64 µg/mL | 32 µg/mL (≈ 49.2 µM) | > 128 µg/mL | 256 µg/mL (≈ 393 µM) | MBC [12]: > 128 µg/mL; Ratio [13]: <=4; MBC [15]: 128 µg/mL (≈ 197 µM); Ratio [19]: <=4
2 | O=C(O)CN1C(=O)/C(=C/c2ccc(/C=N/n3c(-c4ccccc4Br)n[nH]c3=S)cc2)SC1=S | > 64 µg/mL | 64 µg/mL (≈ 114 µM) |  | > 128 µg/mL | > 128 µg/mL | 256 µg/mL (≈ 457 µM) | > 64 µg/mL |  | 64 µg/mL (≈ 114 µM) | 64 µg/mL (≈ 114 µM) | > 64 µg/mL | > 256 µg/mL | > 64 µg/mL | 256 µg/mL (≈ 457 µM) | > 64 µg/mL | > 128 µg/mL | > 64 µg/mL | 64 µg/mL (≈ 114 µM) | > 128 µg/mL | > 256 µg/mL | Ratio [13]: <=4
3 | O=C(O)CN1C(=O)/C(=C/c2ccc(/C=N/n3c(-c4ccc(F)cc4)n[nH]c3=S)cc2)SC1=S | > 64 µg/mL | > 128 µg/mL |  | > 128 µg/mL | > 128 µg/mL | > 128 µg/mL | > 64 µg/mL |  | 32 µg/mL (≈ 64.1 µM) | 16 µg/mL (≈ 32 µM) | > 64 µg/mL | > 256 µg/mL | > 64 µg/mL |  | > 64 µg/mL | > 128 µg/mL | 64 µg/mL (≈ 128 µM) | 64 µg/mL (≈ 128 µM) | > 128 µg/mL | > 256 µg/mL | MBC [25]: > 256 µg/mL
4 | O=C1NC(=S)S/C1=C\c1ccc(/C=N/n2c(-c3ccccc3)n[nH]c2=S)cc1 | 32 µg/mL (≈ 75.6 µM) | 32 µg/mL (≈ 75.6 µM) | > 256 µg/mL | > 128 µg/mL | > 128 µg/mL | > 256 µg/mL | 32 µg/mL (≈ 75.6 µM) | > 256 µg/mL | 32 µg/mL (≈ 75.6 µM) | 32 µg/mL (≈ 75.6 µM) | 16 µg/mL (≈ 37.8 µM) | > 256 µg/mL | > 64 µg/mL | 128 µg/mL (≈ 302 µM) | 32 µg/mL (≈ 75.6 µM) | > 128 µg/mL | 64 µg/mL (≈ 151 µM) | 32 µg/mL (≈ 75.6 µM) | > 128 µg/mL | > 256 µg/mL | MBC [25]: > 256 µg/mL; MBC [12]: > 128 µg/mL; Ratio [13]: <=4; MBC [15]: > 256 µg/mL
5 | O=C1NC(=S)S/C1=C\c1ccc(/C=N/n2c(-c3ccccc3Cl)n[nH]c2=S)cc1 | 16 µg/mL (≈ 34.9 µM) | 16 µg/mL (≈ 34.9 µM) | > 128 µg/mL | > 128 µg/mL | > 128 µg/mL | > 128 µg/mL | 16 µg/mL (≈ 34.9 µM) | > 256 µg/mL | 16 µg/mL (≈ 34.9 µM) | 16 µg/mL (≈ 34.9 µM) | 16 µg/mL (≈ 34.9 µM) | > 128 µg/mL | > 64 µg/mL | > 128 µg/mL | 16 µg/mL (≈ 34.9 µM) | > 128 µg/mL | 64 µg/mL (≈ 140 µM) | 32 µg/mL (≈ 69.9 µM) | > 128 µg/mL | > 256 µg/mL | MBC [25]: > 256 µg/mL; MBC [12]: > 128 µg/mL; MBC [15]: > 128 µg/mL
6 | O=C1NC(=S)S/C1=C\c1ccc(/C=N/n2c(-c3ccccc3Br)n[nH]c2=S)cc1 | 16 µg/mL (≈ 31.8 µM) | 16 µg/mL (≈ 31.8 µM) | > 128 µg/mL | > 128 µg/mL | > 128 µg/mL | > 128 µg/mL | 16 µg/mL (≈ 31.8 µM) | > 128 µg/mL | 16 µg/mL (≈ 31.8 µM) | 16 µg/mL (≈ 31.8 µM) | 16 µg/mL (≈ 31.8 µM) | > 128 µg/mL | > 64 µg/mL | > 128 µg/mL | 16 µg/mL (≈ 31.8 µM) | > 128 µg/mL | 64 µg/mL (≈ 127 µM) | 16 µg/mL (≈ 31.8 µM) | > 128 µg/mL | 128 µg/mL (≈ 255 µM) | MBC [25]: > 256 µg/mL; MBC [12]: > 128 µg/mL; MBC [15]: > 128 µg/mL
